Data from ChEMBL document CHEMBL3102735, “Enhancing the pharmacodynamic profile of a class of selective COX-2 inhibiting nitric oxide donors” (Bioorg Med Chem, 2014).
Calls of active or inactive are those of the source. The calls are words filed in the database; no cut-off is given here.

What was measured:
Thoracic aorta = experiment: Ex vivo vasorelaxant activity in Wistar rat endothelium thoracic aortic ring assessed as reduction of KCl-induced contraction in presence of guanylate cyclase inhibitor ODQ; assay type: functional
Outline: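 Endothelium-denuded thoracic aortic rings from male Wistar rats (250–350 g) in oxygenated Tyrode-type buffer at 37 °C, isometric tension recording. Rings precontracted with 30 mM KCl, then 3-fold increasing compound concentrations (1 nM–10 µM) added, also with 1 µM ODQ preincubated. Emax as % of KCl tone; pIC50; mean ± SE of 6–10 experiments.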

J774 = experiment: Selectivity index, ratio of IC50 for COX-1 to IC50 for COX-2 in mouse J774 cells; assay type: cell-based
Outline: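 J774 macrophages stimulated 24 h with E. coli LPS (10 µg/mL) to induce COX-2, with or without compound (0.01–10 µM); supernatant PGE2 by RIA. Triplicate wells, three experiments, percent inhibition versus control, IC50 by sigmoidal fit; selectivity as COX-1/COX-2 IC50 ratio.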

Mus musculus [1] = experiment: Antiinflammatory activity in Swiss albino mouse assessed as reduction in carrageenan-induced paw edema at 40 mg/kg, po relative to control; assay type: functional; design: scale not given: the % may be the effect or the level left
Outline: (§1)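 Intraplantar carrageenan, compound po in CMC; volume of right hind paw measured 4 h after carrageenan injection and compared with saline/carrageenan-treated controls; percent oedema reduction.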

[2] = Metabolic stability in Sprague-Dawley rat plasma assessed as compound remaining after 60 mins by LC-MS/MS analysis; assay type: ADME, cell-free; settings: read-out: Stability
Outline: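 Compound (12 µL of 1 mM DMSO solution into 588 µL medium) incubated in PBS pH 7.4, pepsin-free SGF pH 1.5, or EDTA rat plasma. Aliquots taken at 0, 30, 60, 120 min and quenched with ice-cold acetonitrile containing internal standard; parent remaining as percent.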

[3] = Stability of the compound in simulated gastric fluid assessed as compound remaining at pH 1.5 after 60 mins by LC-MS/MS analysis; assay type: physicochemical; settings: read-out: Stability
Outline: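 1 mM DMSO stock added to 0.01 M PBS (pH 7.4) or 0.05 M simulated gastric fluid without pepsin (pH 1.5 with HCl); incubated in hybridisation oven; aliquots at 0, 30, 60, 120 min quenched with ice-cold acetonitrile containing internal standard; parent remaining (%) measured.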

Mus musculus [4] = experiment: Analgesic activity in po dosed Swiss albino mouse assessed as reduction of acetic acid-induced writhing measured every 10 mins after 5 mins of administration; assay type: functional, organism-based
Outline: (§2)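 Male Swiss albino mice (23–25 g), compound given orally in CMC vehicle; writhing induced by 0.6% acetic acid (10 mL/kg) ip. Stretching movements counted for 10 min, starting 5 min after administration; percent reduction versus CMC-treated animals.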

[5] = target: T1, Prostaglandin G/H synthase 1 (Mus musculus, UniProt P22437); experiment: Inhibition of COX-1 in mouse J774 cells using arachidonic acid as substrate assessed as inhibition of prostaglandin E2 production preincubated for 15 mins followed by substrate addition measured after 30 mins by RIA; assay type: cell-based
T1 sequence (P22437 whole entry): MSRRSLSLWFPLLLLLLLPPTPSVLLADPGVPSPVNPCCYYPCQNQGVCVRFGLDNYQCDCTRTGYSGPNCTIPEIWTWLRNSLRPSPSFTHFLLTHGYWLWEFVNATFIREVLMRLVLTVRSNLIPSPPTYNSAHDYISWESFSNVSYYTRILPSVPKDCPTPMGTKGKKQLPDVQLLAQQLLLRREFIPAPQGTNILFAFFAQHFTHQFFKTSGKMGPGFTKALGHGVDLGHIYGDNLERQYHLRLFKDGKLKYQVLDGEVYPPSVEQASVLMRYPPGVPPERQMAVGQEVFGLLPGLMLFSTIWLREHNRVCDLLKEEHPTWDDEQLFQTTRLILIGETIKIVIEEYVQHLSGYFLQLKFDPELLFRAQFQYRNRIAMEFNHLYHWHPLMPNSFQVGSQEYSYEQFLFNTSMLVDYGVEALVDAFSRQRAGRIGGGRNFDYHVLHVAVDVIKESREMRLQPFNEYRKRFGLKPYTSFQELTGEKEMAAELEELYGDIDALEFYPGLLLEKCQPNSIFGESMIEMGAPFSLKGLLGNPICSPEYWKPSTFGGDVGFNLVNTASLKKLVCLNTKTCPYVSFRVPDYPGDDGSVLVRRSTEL
Outline: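 J774 murine macrophages pretreated 15 min with compound (10 µM; lower concentrations 0.01–1 µM where needed), then incubated 30 min at 37 °C with 15 µM arachidonic acid; supernatant PGE2 measured by RIA. Triplicate wells, mean of three experiments of percent inhibition versus control; IC50 by sigmoidal fit.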

Mus musculus [6] = experiment: Antiinflammatory activity in Swiss albino mouse assessed as reduction in carrageenan-induced paw edema at 20 mg/kg, po relative to control; assay type: functional; design: scale not given: the % may be the effect or the level left; outline: as §1
Mus musculus [7] = experiment: Analgesic activity in Swiss albino mouse assessed as reduction of acetic acid-induced writhing at 20 mg/kg, po measured every 10 mins after 5 mins of administration relative to control; assay type: functional; design: scale not given: the % may be the effect or the level left; outline: as §2
[8] = Oral bioavailability in Wistar rat at 10 mg/kg by LC-MS/MS analysis; assay type: ADME, organism-based; settings: in vivo
Outline: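 Male Han Wistar rats, three per route, single 10 mg/kg/5 mL dose iv or po in 5% DMSO, 5% Cremophor EL, 0.1% Tween 80 in 150 mM phosphate buffer pH 7. Jugular-vein blood sampled, plasma methanol-precipitated, parent and hydroxy metabolite quantified by LC–MS/MS in positive ESI MRM mode (LLOQ 1–15 ng/mL).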

[9] = target: T2, Prostaglandin G/H synthase 2 (Mus musculus, UniProt Q05769); experiment: Inhibition of LPS-induced COX-2 in mouse J774 cells using arachidonic acid as substrate assessed as inhibition of prostaglandin E2 production preincubated for 15 mins followed by substrate addition measured after 30 mins by RIA; assay type: cell-based
T2 sequence (Q05769 whole entry): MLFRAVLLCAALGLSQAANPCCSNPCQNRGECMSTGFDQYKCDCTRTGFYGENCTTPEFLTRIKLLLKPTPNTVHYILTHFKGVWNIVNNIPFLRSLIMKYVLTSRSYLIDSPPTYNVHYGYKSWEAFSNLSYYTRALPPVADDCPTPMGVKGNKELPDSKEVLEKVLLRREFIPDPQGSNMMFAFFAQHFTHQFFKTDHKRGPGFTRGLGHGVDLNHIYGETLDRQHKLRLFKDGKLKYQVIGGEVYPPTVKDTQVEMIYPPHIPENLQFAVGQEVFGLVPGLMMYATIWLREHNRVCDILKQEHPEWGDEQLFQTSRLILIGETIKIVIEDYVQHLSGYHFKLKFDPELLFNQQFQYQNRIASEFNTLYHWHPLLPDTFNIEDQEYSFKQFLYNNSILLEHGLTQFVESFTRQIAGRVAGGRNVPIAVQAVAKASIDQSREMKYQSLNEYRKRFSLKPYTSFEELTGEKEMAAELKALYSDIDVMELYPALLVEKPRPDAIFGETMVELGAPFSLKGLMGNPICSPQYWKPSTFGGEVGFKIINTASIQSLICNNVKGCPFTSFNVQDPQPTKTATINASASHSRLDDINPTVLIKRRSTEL

Mus musculus [10] = experiment: Analgesic activity in Swiss albino mouse assessed as reduction of acetic acid-induced writhing at 40 mg/kg, po measured every 10 mins after 5 mins of administration relative to control; assay type: functional; design: scale not given: the % may be the effect or the level left; outline: as §2
Liver = experiment: Induction of nitric oxide production in Wistar rat liver homogenate assessed as nitrate level at 1 mM; assay type: functional, tissue-based; settings: TDE = time-dependent effect

Structure (SMILES): Cc1c(CC(=O)NCCO[N+](=O)[O-])cc(-c2ccc(S(C)(=O)=O)cc2)n1-c1ccc(F)cc1
- Activity (Thoracic aorta): inactive
- Ratio IC50 (J774): > 42
- Activity (Mus musculus [1]): 10%
- remaining at 1 h [2]: 100%
- remaining at 1 h [3]: 100%
- Activity (Mus musculus [4]): Dose-dependent effect
- IC50 [5]: > 10 µM
- Activity (Mus musculus [6]): 4%
- Activity (Mus musculus [7]): 77%
- bioavailability [8]: 24%
- IC50 [9]: 249 nM
- Activity (Mus musculus [10]): 75%
- Activity (Liver): tde
